Source: PMC5908246 (Cell reports, 2018)
“Also recorded” adds a separate entry of the source. Like-named read-outs stand apart in the source and are kept apart here. No end group written: not given here.

Tests used:
[1] = biological target: Med15 activator-binding domain 1 (ABD1) (S. cerevisiae (yeast)) (UniProt P19659); assay: ITC
[2] = biological target: Gcn4 N-terminal activation domain (nAD; residues 1–100) (S. cerevisiae) (UniProt P03069); assay: ITC
[3] = biological target: Gcn4 cAD (residues 101–134) labeled with Oregon Green 488 (S. cerevisiae) (UniProt P03069); assay: fluorescence polarisation
[4] = biological target: Gcn4 tAD (residues 1–134) labeled with Oregon Green 488 (S. cerevisiae) (UniProt P03069); assay: fluorescence polarisation
Med15 ABD2 [5] = biological target: T1, Med15 ABD2 (Saccharomyces cerevisiae, UniProt P19659); assay: ITC binding, Med15 ABD2; set-up: species or system S. cerevisiae; conditions: 20 mM KH2PO4 (pH 7.5), 200 mM KCl, nAD 0.111 mM vs ABD2 1.60 mM, ABD2 0.224 mM vs cAD 2.35 mM, not measurable due to weak binding or low heats of binding
T1 sequence (P19659 277-368): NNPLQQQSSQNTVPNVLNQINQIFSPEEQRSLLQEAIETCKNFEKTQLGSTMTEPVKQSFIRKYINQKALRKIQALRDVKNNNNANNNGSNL

Med15 ABD3 [6] = biological target: T2, Med15 ABD3 (Saccharomyces cerevisiae, UniProt P19659); assay: ITC binding, Med15 ABD3; set-up: species or system S. cerevisiae; conditions: 20 mM KH2PO4 (pH 7.5), 200 mM KCl; for Kd: nAD 0.111 mM vs ABD3 1.12 mM, ABD3 0.236 mM vs cAD 2.35 mM, single binding site model
T2 sequence (P19659 484-651): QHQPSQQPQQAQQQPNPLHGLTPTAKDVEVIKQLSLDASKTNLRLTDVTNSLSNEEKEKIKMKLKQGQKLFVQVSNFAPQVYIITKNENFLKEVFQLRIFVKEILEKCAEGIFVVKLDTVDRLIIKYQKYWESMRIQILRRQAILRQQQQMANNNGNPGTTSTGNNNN
Outline: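 ITC was run on a MicroCal ITC200 in 20 mM KH2PO4 (pH 7.5), 200 mM KCl. In one run, Gcn4 nAD in the cell (0.111 mM) was titrated with Med15 ABD3 from the syringe (1.12 mM). In the other, ABD3 in the cell (0.236 mM) was titrated with Gcn4 cAD (2.35 mM). Data were fitted with a single binding site model.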

Med15 ABD2 [7] = biological target: T1, Med15 ABD2; assay: Fluorescence polarization binding, Med15 ABD2; set-up: species or system S. cerevisiae
Outline: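 Gcn4 AD peptides (nAD, cAD, tAD) labelled with Oregon Green 488 were titrated with Med15 ABD2, giving 15 concentrations spanning 0–250 μM for tAD. Proteins were size-exclusion purified into 20 mM KH2PO4 (pH 7.5), 200 mM KCl. Polarization was measured on a Beacon 2000. Kd was fitted with a one-site total binding model including a nonspecific term and background.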

Med15 ABD1 [8] = biological target: T3, Med15 ABD1 (Saccharomyces cerevisiae, UniProt P19659); assay: NMR competition: unlabeled cAD added to 15N-tAD + ABD1; type: binding, S. cerevisiae; conditions: (1H,15N)-HSQC
T3 sequence (P19659 158-238 limits assumed): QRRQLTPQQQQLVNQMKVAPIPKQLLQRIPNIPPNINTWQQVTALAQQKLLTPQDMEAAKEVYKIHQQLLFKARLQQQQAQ

Med15 ABD1 [9] = biological target: T3, Med15 ABD1; conditions: ITC; 20 mM KH2PO4 (pH 7.5), 200 mM KCl; cAD; ref Brzovic et al., 2011; cited from earlier work
Med15 KIX = biological target: T4, Med15 KIX (Saccharomyces cerevisiae, UniProt P19659); conditions: FP; Oregon Green 488-labeled Gcn4 peptide; ref Herbig et al., 2010; cited from earlier work
T4 sequence (P19659 6-91): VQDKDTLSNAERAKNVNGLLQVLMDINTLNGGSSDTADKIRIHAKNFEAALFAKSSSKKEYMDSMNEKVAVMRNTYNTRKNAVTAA

Med15 ABD1 [10] = biological target: T3, Med15 ABD1; conditions: ref Brzovic et al., 2011; cited from earlier work
Med15 ABD1 [11] = biological target: T3, Med15 ABD1; assay: ITC binding, Med15 ABD1; set-up: species or system S. cerevisiae; conditions: 200 mM KCl
Outline: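 ITC was run on a MicroCal ITC200 in 20 mM KH2PO4 (pH 7.5), 200 mM KCl. Med15 ABD1 in the cell (0.150 mM) was titrated with Gcn4 nAD from the syringe (1.50 mM). Thermodynamic parameters came from a single binding site model fit.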

Med15 ABD1 [12] = biological target: T3, Med15 ABD1; assay: NMR secondary structure propensity upon binding ABD1; set-up: species or system S. cerevisiae; conditions: bound to ABD1; backbone chemical shifts, ncSPC; 25°C
Outline: (§1)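 ¹³C,¹⁵N-labelled Gcn4 nAD was titrated with unlabelled Med15 ABD at ~200 μM labelled sample. Bound-state assignments were checked by triple-resonance experiments. Secondary structure propensity came from backbone chemical shifts via ncSPC.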

Med15 ABD2 [13] = biological target: T1, Med15 ABD2; assay: NMR secondary structure propensity upon binding ABD2; set-up: species or system S. cerevisiae; conditions: bound to ABD2, saturating; backbone chemical shifts, ncSPC; 25°C
Outline: as §1

[14] = tested on: Med15 KIX domain (in KIX123); assay: EDC crosslinking-MS, KIX123-tAD, links to KIX; type: binding, S. cerevisiae; conditions: EDC 7.5 mM, Sulfo-NHS 2 mM, 2 hr, room temperature; Gcn4 1–140
Outline: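 Gcn4 AD and KIX123 were purified by size exclusion into PBS (pH 7.2) and cross-linked for 2 hr at room temperature. Samples were reduced (50 mM TCEP, 8 M urea, 37°C, 15 min), alkylated (15 mM iodoacetamide, dark, 37°C, 1 hr), diluted 10-fold in 100 mM ammonium bicarbonate and digested overnight at 37°C with trypsin (1:15 w/w). After C18 cleanup, peptides were run on an Orbitrap Elite with HCD and a 90 min 5–40% ACN gradient. pLink and Nexus searches used 5% FDR, and a crosslink required ≥4 consecutive b/y ions per peptide.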

Med15 ABD1 [15] = biological target: T3, Med15 ABD1; conditions: FP; Oregon Green 488-labeled Gcn4 peptide; ref Herbig et al., 2010; cited from earlier work
Med15 ABD2 [16] = biological target: T1, Med15 ABD2; conditions: FP; Oregon Green 488-labeled Gcn4 peptide; ref Herbig et al., 2010; cited from earlier work
Med15 ABD3 [17] = biological target: T2, Med15 ABD3; conditions: FP; Oregon Green 488-labeled Gcn4 peptide; ref Herbig et al., 2010; cited from earlier work
Med15 ABD123 [18] = biological target: T5, Med15 ABD123 (Saccharomyces cerevisiae, UniProt P19659, DEL239-272/DEL373-483); conditions: FP; Oregon Green 488-labeled Gcn4 peptide; ref Herbig et al., 2010; cited from earlier work
T5 sequence (P19659 with tags, fused parts or gaps DEL239-272/DEL373-483): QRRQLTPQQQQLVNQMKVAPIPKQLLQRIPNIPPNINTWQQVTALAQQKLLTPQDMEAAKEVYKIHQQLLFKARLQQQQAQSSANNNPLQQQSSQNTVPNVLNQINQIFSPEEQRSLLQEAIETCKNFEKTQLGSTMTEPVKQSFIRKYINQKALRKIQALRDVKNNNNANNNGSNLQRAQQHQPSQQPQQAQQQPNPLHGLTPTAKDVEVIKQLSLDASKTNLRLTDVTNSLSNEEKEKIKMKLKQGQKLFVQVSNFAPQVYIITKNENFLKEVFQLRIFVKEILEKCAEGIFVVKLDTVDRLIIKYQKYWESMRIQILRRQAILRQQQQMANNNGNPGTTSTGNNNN

Med15 ABD123 [19] = biological target: T5, Med15 ABD123; assay: Fluorescence polarization binding, Med15 ABD123; set-up: species or system S. cerevisiae; conditions: tAD binding to ABD123
Outline: (§2)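 Gcn4 tAD peptide labelled with Oregon Green 488 was titrated with 15 Med15 concentrations spanning 0–250 μM (ABD123 or KIX123). Proteins were in 20 mM KH2PO4 (pH 7.5), 200 mM KCl. Polarization was read on a Beacon 2000. Kd came from non-linear regression to a one-site total binding model (Bmax·X/(Kd+X) + NS·X + background).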

Med15 KIX123 = assay: Fluorescence polarization binding, Med15 KIX123; set-up: species or system S. cerevisiae; conditions: KIX123 vs ABD123
Outline: as §2

individual Med15 ABDs = assay: ITC and/or FP binding to individual Med15 ABDs; set-up: species or system S. cerevisiae
Outline: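 Med15 ABD and Gcn4 AD proteins came from E. coli BL21(DE3) RIL and were polished by size exclusion into 20 mM KH₂PO₄ (pH 7.5), 200 mM KCl; concentrations were set by UV-Vis. FP used Oregon Green 488-labelled Gcn4 peptides, with 15 Med15 concentrations (0–250 µM) against tAD and 0–225 µM ABD3 against cAD. FP data were fit to a one-site total binding model with a nonspecific term. ITC data were fit to a single-site model.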

Molecule: Gcn4 N-terminal activation domain (nAD; residues 1–100) (from UniProt P03069 1-100) (domain or fragment)
- Kd [1]: 10.8 µM
- dH [1]: 2.45 kcal/mol

Molecule: Med15 activator-binding domain 3 (ABD3; Med15 484–651) (from UniProt P19659 484-651) (domain or fragment)
- Kd [2]: 23.9 µM
- dH [2]: 7.02 kcal/mol
- Kd [3]: 13.9 µM
- Kd [4]: 4.4 µM

Molecule: Med15 activator-binding domain 2 (ABD2; residues 277–368) (from UniProt P19659 277-368) (domain or fragment)
- Kd [4]: 19.5 µM

Molecule: STDSTPMFEYENLEDNSKEWTSLFDNDIPVTTDD [cAD]
- Kd (Med15 ABD2 [5]): unable to measure
- Kd (Med15 ABD3 [6]): unable to measure
- weaker binding (cAD to ABD2) than the other pairwise interactions (Med15 ABD2 [7]): ~ 10 fold
- affinity for ABD2 (in words) (Med15 ABD2 [7]; compared with nAD or tAD): substantially weaker affinity
- competition with 15N-tAD for ABD1 (Med15 ABD1 [8]): cAD can compete off both cAD and nAD residues
- ΔS (Med15 ABD1 [9]): 4.58 cal/mol/deg
- Kd (Med15 KIX): neither nAD nor cAD showed detectable KIX binding; also recorded: unable to measure
- helical structure upon ABD1 binding, residues 117–125 (Med15 ABD1 [10]): adopt helical structure

Molecule: Med15 158–651 Δ239–272, Δ373–483 (ABD123) (from UniProt P19659 158-651) (domain or fragment)
- Kd [4]: 0.109 µM

Molecule: Med15 activator-binding domain 1 (ABD1) (from UniProt P19659 158-238) (domain or fragment)
- Kd [4]: 2.66 µM

B1: nAD: N-terminal activation domain of Gcn4, residues 1–100 (protein, UniProt P03069 1-100, looked up, fragment)
chain: MSEYQPSLFALNPMGFSPLDGSKSTNENVSASTSTAKPMVGQLIFDKFIKTEEDPIIKQDTPSNLDFDFALPQTATAPDAKTVLPIPELDDAVVESFFSS
- ΔH (Med15 ABD1 [11]; 20 mM KH2PO4 (pH 7.5), nAD): 2,454 ± 78 cal/mol
- ΔS (Med15 ABD1 [11]; 20 mM KH2PO4 (pH 7.5), nAD): 31.0 cal/mol/deg
- Kd (Med15 ABD1 [11]; Microcal ITC200, 20 mM KH2PO4 (pH 7.5), cell ABD1 0.150 mM, syringe nAD 1.50 mM, single binding site model): 10.8 ± 1.5 µM
- Kd (Med15 ABD2 [5]): unable to measure
- ΔH (Med15 ABD3 [6]): 7,015 ± 221 cal/mol
- Kd (Med15 ABD3 [6]): 23.9 ± 2 µM
- helical content of the other three nAD hydrophobic clusters (Med15 ABD1 [12]): < 20%
- helical content of C-terminal hydrophobic cluster (residues 94–98) (Med15 ABD2 [13]): ~ 25%
- crosslinks to Med15 KIX domain [14]: crosslinks extensively to Gcn4 in the large complex, mainly to nAD
- Kd (Med15 ABD1 [15]): 3.3 ± 0.5 µM
- Kd (Med15 ABD2 [16]): 21.8 ± 3.8 µM
- Kd (Med15 ABD3 [17]): 2.6 ± 0.4 µM
- Kd (Med15 KIX): neither nAD nor cAD showed detectable KIX binding; also recorded: unable to measure
- Kd (Med15 ABD123 [18]): 0.36 ± 0.02 µM

B2: tAD: tandem AD polypeptide, Gcn4 residues 1–134 (1–140 in crosslinking) (protein, UniProt P03069 1-134, looked up, fragment)
chain: MSEYQPSLFALNPMGFSPLDGSKSTNENVSASTSTAKPMVGQLIFDKFIKTEEDPIIKQDTPSNLDFDFALPQTATAPDAKTVLPIPELDDAVVESFFSSSTDSTPMFEYENLEDNSKEWTSLFDNDIPVTTDD
- higher affinity than the strongest piecemeal interaction (Med15 ABD123 [19]): about 20 fold
- increase of Gcn4 affinity by presence of KIX along with ABD1,2,3 (Med15 KIX123): ~ 30%
- affinity for individual ABDs (in words) (individual Med15 ABDs): affinity close to the stronger of the individual nAD or cAD interactions
